Each block holds one molecule with its values, some of them ahead of it. The source made the active and inactive calls. The rule behind the calls is not given here.
Tests used:
[1] = target: T1, Melanin-concentrating hormone receptor 1 (Homo sapiens, UniProt Q99705); assay: Displacement of [125I]-MCH(4 to 19) from human MCHR1 expressed in CHO cell membranes after 1 hr liquid scintillation counting
Salmonella typhimurium [2] = assay: Mutagenicity in Salmonella typhimurium TA1537 assessed as increase in number of revertant colony up to 5000 ug/plate by Ames test in absence of S9 fraction; assay type: toxicity, organism-based; details: salmonella enterica subsp. enterica serovar typhimurium
Outline: (§1)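 Ames test in Salmonella typhimurium TA1537, with and without S9 metabolic activation. A positive call is a more than two-fold increase in revertant colonies over vehicle control.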

[3] = target: Melanin-concentrating hormone receptor 1 (Rattus norvegicus, UniProt P97639); assay: Displacement of [125I]-MCH(4 to 19) from rat MCHR1 expressed in CHO cell membranes after 1 hr by liquid scintillation counting
Melanin-concentrating hormone receptor 1 (Rattus norvegicus, UniProt P97639), sequence (P97639 whole entry): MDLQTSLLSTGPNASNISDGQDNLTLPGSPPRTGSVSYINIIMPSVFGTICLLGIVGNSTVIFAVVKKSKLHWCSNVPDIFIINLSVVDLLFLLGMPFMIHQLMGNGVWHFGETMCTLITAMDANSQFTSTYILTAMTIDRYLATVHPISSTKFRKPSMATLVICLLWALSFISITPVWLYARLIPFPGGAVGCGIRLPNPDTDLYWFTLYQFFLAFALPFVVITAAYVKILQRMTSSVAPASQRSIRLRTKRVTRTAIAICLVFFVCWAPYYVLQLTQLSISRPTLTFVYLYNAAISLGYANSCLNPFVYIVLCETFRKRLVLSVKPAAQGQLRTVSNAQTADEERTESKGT

[4] = target: T1, Melanin-concentrating hormone receptor 1; assay: Antagonist activity at human MCHR1 expressed in CHO cells assessed as inhibition of MCH-stimulated Ca2+ mobilization measured every 2 secs by fluorometric analysis; assay type: functional, cell-based
Outline: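 Human MCHR1 stably transfected into CHO dhfr− cells; clone no.4 used. Cells seeded at 20000/well, cultured about 24 h at 37 °C in 5% CO2, loaded with Fluo4 dye for 30 min. Compound in 10 mM HEPES pH 7.4 buffer with 0.1% BSA added first, then MCH(4–19) at 2 nM final. Fluorescence read at 2 s intervals; inhibition % taken against ligand-only and DMSO-only wells.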

[5] = Oral bioavailability in Sprague-Dawley rat plasma at 1 mg/kg administered through cassette dosing by LC/MS/MS analysis; assay type: ADME, organism-based
Outline: (§2)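 Male SD rats, eight weeks old, fed; cassette dosing iv at 0.1 mg/kg or po at 1 mg/kg as a suspension in 0.5% methylcellulose, n = 3. Plasma taken from blood, deproteinized with acetonitrile, centrifuged, and the supernatant measured by LC/MS/MS. AUC covers 0–8 h.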

[6] = Total plasma clearance in Sprague-Dawley rat at 0.1 mg/kg, iv administered through cassette dosing by LC/MS/MS analysis; assay type: ADME, organism-based; outline: as §2
[7] = Volume of distribution at steady state in Sprague-Dawley rat at 0.1 mg/kg, iv administered through cassette dosing by LC/MS/MS analysis; assay type: ADME, organism-based; details: in vivo, read-out: Vdss; outline: as §2
[8] = Cmax in Sprague-Dawley rat at 1 mg/kg, po administered through cassette dosing by LC/MS/MS analysis; assay type: ADME, organism-based; set-up: dose 1 mg/kg, route oral; details: in vivo; outline: as §2
[9] = Tmax in Sprague-Dawley rat at 1 mg/kg, po administered through cassette dosing by LC/MS/MS analysis; assay type: ADME, organism-based; details: in vivo; outline: as §2
[10] = AUC(0 to 8 hrs) in Sprague-Dawley rat at 1 mg/kg, po administered through cassette dosing by LC/MS/MS analysis; assay type: ADME, organism-based; set-up: dose 1 mg/kg, route oral; details: in vivo; outline: as §2
Rattus norvegicus [11] = assay: Anorectic effect in DIO-F344/Jcl rat at 3 mg/kg, po administered for 2 days started 2 hrs prior to onset of dark period measured during compound dosing; assay type: functional
Outline: (§3)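 Male DIO-F344/Jcl rats, 44 weeks old, on high-fat diet from 5 weeks of age. Singly housed on powder high-fat diet and habituated to oral dosing with tap water, then grouped by day-0 food intake and body weight. Oral dosing at 2 mL/kg in 0.5% methylcellulose 2 h before dark onset for 2 days, n = 6. Two-day food intake is expressed as inhibition rate versus vehicle.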

Rattus norvegicus [12] = assay: Antiobesity activity in DIO-F344/Jcl rat assessed as reduction in body weight at 3 mg/kg, po dosed for 2 weeks and measured every 2 or 3 days relative to vehicle control; assay type: functional, organism-based
Outline: (§4)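 DIO-F344 rats, 48 weeks old, habituated and grouped as for the acute study. Dosed orally once daily for 2 weeks at 2 mL/kg in 0.5% methylcellulose, 1–3 h before dark onset, after body weight measurement; n = 6. Sibutramine positive control. Food intake read every 2 or 3 days. Body weight change is taken as percent of initial weight; mean and SD reported.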

Rattus norvegicus [13] = assay: Anorectic effect in DIO-F344/Jcl rat at 10 mg/kg, po administered for 2 days started 2 hrs prior to onset of dark period measured during compound dosing; assay type: functional; outline: as §3
Rattus norvegicus [14] = assay: Antiobesity activity in DIO-F344/Jcl rat assessed as reduction in body weight at 5 mg/kg, po dosed for 2 weeks and measured every 2 or 3 days relative to vehicle control; assay type: functional; set-up: scale not given: the % may be the effect or the level left; outline: as §4
Rattus norvegicus [15] = assay: Antiobesity activity in DIO-F344/Jcl rat assessed as reduction in body weight at 10 mg/kg, po dosed for 2 weeks and measured every 2 or 3 days relative to vehicle control; assay type: functional; set-up: scale not given: the % may be the effect or the level left; outline: as §4
[16] = Fraction unbound in DIO-F344/Jcl rat plasma at 10 mg/kg, po; assay type: ADME, organism-based
Mus musculus [17] = species: Mus musculus; assay: Anorectic effect in wild type mouse assessed as reduction in food intake; assay type: functional, organism-based
Mus musculus [18] = species: Mus musculus; assay: Toxicity in MCHR deficient mouse assessed as effect on food intake; assay type: organism-based; details: in vivo
Rattus norvegicus [19] = assay: Trough plasma concentration in DIO-F344/Jcl rat at 10 mg/kg, po; assay type: ADME, organism-based; details: in vivo, read-out: Cmin
Plasma = assay: Unbound plasma concentration in DIO-F344/Jcl rat at 10 mg/kg, po; assay type: ADME, organism-based; details: in vivo
[20] = Ratio of drug level in brain to plasma in po dosed DIO-F344/Jcl rat; assay type: ADME, organism-based; details: read-out: BPR
Cytochrome P450 1A2 = target: T2, Cytochrome P450 1A2 (Homo sapiens, UniProt P05177); assay: Reversal inhibition of CYP1A2 (unknown origin) at 10 uM; assay type: ADME
T2 sequence (P05177 whole entry): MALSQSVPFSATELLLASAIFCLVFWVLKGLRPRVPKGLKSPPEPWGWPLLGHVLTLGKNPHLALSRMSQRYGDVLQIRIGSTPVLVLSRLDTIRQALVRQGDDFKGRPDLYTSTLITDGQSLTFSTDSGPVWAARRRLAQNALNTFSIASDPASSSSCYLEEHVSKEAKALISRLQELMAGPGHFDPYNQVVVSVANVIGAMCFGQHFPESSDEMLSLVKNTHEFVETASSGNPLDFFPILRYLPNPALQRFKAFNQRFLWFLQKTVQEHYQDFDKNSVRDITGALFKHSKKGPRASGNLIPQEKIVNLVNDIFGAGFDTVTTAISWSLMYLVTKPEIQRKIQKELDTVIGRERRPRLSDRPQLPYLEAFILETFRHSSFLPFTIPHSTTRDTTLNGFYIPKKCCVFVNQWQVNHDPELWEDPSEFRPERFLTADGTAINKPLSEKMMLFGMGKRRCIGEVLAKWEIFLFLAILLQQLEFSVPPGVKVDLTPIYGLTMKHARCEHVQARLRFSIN

Cytochrome P450 2C8 = target: T3, Cytochrome P450 2C8 (Homo sapiens, UniProt P10632); assay: Reversal inhibition of CYP2C8 (unknown origin) at 10 uM; assay type: ADME
T3 sequence (P10632 whole entry): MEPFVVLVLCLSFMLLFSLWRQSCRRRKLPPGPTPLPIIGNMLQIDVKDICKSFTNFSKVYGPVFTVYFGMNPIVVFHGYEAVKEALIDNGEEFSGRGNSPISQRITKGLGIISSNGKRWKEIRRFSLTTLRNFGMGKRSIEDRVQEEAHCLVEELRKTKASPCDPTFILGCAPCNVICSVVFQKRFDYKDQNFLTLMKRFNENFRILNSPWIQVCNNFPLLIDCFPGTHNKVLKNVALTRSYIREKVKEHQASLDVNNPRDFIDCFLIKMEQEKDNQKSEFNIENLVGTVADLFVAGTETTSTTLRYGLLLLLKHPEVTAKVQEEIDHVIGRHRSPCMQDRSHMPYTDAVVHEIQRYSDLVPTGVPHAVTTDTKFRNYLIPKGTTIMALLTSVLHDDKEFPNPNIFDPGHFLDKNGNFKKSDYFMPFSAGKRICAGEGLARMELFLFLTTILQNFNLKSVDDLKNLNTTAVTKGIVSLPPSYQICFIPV

Cytochrome P450 2C9 = Cytochrome P450 2C9 (Homo sapiens, UniProt P11712); assay: Reversal inhibition of CYP2C9 (unknown origin) at 10 uM; assay type: ADME
Cytochrome P450 2C9, sequence (P11712 whole entry): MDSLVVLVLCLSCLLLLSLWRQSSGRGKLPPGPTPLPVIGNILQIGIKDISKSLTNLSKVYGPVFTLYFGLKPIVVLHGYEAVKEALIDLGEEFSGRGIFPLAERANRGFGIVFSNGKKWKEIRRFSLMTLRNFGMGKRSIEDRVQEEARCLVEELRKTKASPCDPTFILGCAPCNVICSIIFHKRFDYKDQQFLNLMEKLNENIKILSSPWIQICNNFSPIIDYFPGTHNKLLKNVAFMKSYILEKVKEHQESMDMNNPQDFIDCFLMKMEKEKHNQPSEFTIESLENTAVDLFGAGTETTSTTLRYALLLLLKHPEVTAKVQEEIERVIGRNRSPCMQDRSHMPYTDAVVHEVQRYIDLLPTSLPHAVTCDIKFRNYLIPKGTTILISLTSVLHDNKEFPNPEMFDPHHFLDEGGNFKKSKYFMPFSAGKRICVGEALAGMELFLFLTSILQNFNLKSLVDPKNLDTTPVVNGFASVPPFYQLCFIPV

Cytochrome P450 2D6 = Cytochrome P450 2D6 (Homo sapiens, UniProt P10635); assay: Reversal inhibition of CYP2D6 (unknown origin) at 10 uM; assay type: ADME
Cytochrome P450 2D6, sequence (P10635 whole entry): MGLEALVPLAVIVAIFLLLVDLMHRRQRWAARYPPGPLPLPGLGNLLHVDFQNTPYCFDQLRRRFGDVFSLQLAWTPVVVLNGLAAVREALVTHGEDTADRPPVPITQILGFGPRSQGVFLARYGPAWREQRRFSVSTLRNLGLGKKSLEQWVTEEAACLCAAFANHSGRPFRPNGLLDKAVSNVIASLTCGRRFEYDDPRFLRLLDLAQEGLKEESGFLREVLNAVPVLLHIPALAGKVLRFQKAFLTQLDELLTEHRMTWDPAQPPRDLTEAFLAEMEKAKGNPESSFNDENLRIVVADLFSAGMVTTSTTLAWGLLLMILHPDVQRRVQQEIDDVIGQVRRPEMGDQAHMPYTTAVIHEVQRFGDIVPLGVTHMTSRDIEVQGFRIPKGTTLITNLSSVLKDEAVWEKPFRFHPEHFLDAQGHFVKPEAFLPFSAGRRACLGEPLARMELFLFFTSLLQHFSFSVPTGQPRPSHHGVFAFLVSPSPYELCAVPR

Cytochrome P450 3A4 = Cytochrome P450 3A4 (Homo sapiens, UniProt P08684); assay: Reversal inhibition of CYP3A4 (unknown origin) at 10 uM; assay type: ADME
Cytochrome P450 3A4, sequence (P08684 whole entry): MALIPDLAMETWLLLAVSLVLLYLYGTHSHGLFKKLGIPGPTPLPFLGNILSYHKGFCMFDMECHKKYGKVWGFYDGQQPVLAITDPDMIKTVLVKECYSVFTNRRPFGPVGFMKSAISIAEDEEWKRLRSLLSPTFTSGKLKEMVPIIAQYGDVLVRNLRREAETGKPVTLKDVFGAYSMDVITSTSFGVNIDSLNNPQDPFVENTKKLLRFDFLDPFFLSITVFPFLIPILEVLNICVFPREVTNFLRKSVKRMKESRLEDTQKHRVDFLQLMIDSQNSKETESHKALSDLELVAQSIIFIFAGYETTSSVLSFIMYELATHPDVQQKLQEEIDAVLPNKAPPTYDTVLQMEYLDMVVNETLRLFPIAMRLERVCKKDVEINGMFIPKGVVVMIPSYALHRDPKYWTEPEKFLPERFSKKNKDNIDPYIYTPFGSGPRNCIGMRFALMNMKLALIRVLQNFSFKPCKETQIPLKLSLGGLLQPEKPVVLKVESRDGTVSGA

Rattus norvegicus [21] = assay: Anorectic effect in DIO-F344/Jcl rat assessed as reduction in cumulative food intake at 5 mg/kg, po administered once daily for 2 weeks measured during compound dosing; set-up: scale not given: the % may be the effect or the level left
Rattus norvegicus [22] = assay: Anorectic effect in DIO-F344/Jcl rat assessed as reduction in cumulative food intake at 10 mg/kg, po administered once daily for 2 weeks measured during compound dosing; set-up: scale not given: the % may be the effect or the level left
Salmonella typhimurium [23] = assay: Mutagenicity in Salmonella typhimurium TA1537 at 250 ug by Ames test in presence of S9 fraction; assay type: toxicity, organism-based, Salmonella enterica subsp. enterica serovar Typhimurium; outline: as §1
Salmonella typhimurium [24] = assay: Mutagenicity in Salmonella typhimurium TA1537 assessed as increase in number of revertant colony at 250 ug/plate by Ames test in absence of S9 fraction; assay type: toxicity, organism-based; details: salmonella enterica subsp. enterica serovar typhimurium; outline: as §1
Salmonella typhimurium [25] = assay: Mutagenicity in Salmonella typhimurium TA1537 assessed as increase in number of revertant colony at 313 ug/plate by Ames test in absence of S9 fraction; assay type: toxicity, organism-based; details: salmonella enterica subsp. enterica serovar typhimurium

T1 sequence (Q99705 whole entry): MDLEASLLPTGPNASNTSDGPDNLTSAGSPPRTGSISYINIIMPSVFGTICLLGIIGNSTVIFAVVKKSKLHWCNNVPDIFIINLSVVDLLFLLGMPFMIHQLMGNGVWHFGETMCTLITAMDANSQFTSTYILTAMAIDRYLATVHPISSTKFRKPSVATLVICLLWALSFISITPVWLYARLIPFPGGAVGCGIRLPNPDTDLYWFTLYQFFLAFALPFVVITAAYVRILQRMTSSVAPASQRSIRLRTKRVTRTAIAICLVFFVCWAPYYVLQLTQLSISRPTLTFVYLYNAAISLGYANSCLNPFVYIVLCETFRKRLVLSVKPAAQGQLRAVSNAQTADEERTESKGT

Structure (SMILES): Cc1nn(C)c2ccc(-n3ccc(OCc4ccc(Cl)cc4)cc3=O)cc12
IC50 [1]: 99 nM

Structure (SMILES): Cc1c(C2CC2)nn2ccc(-n3ccc(OCc4ccc(Cl)cc4)cc3=O)cc12
IC50 [1]: 69 nM

Structure (SMILES): Cc1c2cc(-n3ccc(OCc4cc(C(F)(F)F)cs4)cc3=O)ccc2nn1C
IC50 [1]: 74 nM | IC50 [3]: 38 nM

Structure (SMILES): CCn1nc2ccc(-n3ccc(OCc4ccc(Cl)cc4)cc3=O)cc2c1C
IC50 [1]: 140 nM | IC50 [3]: 65 nM

Structure (SMILES): Cn1c(C2CC2)cc2ccc(-n3ccc(OCc4ccc(Cl)cc4)cc3=O)cc21
IC50 [1]: 150 nM

Structure (SMILES): Cc1c2cc(-n3ccc(OCc4csc(C(F)(F)F)n4)cc3=O)ccc2nn1C
IC50 [1]: 230 nM | IC50 [3]: 130 nM

Structure (SMILES): Cc1c2cc(-n3ccc(OCc4csc(C(F)(F)F)c4)cc3=O)ccc2nn1C
IC50 [1]: 90 nM | IC50 [3]: 70 nM | fold change (FC) (Salmonella typhimurium [25]): 2

Structure (SMILES): Cc1c2cc(-n3ccc(OCc4nc(C(F)(F)F)cs4)cc3=O)ccc2nn1C
IC50 [1]: 130 nM | IC50 [3]: 76 nM

Structure (SMILES): Cc1c2cc(-n3ccc(OCc4ccc(F)cc4)cc3=O)ccc2nn1C1CC1
Activity (Salmonella typhimurium [2]): Non-toxic | IC50 [1]: 43 nM | IC50 [3]: 35 nM

Now from value to molecule, other results behind:

IC50 [1]: 31 nM | IC50 [3]: 23 nM | IC50 [4]: 33 nM | bioavailability [5]: 37% | clearance [6]: 3.45 mL/min/kg | Vd [7]: 0.676 L/kg | Cmax [8]: 291 ng/mL | Tmax [9]: 4 h | AUC(0-t) at 6 h [10]: 1810 ng·h/mL
Structure (SMILES): Cc1c2cc(-n3ccc(OCc4ccc(Cl)cc4)cc3=O)ccc2nn1C1CC1
Activity (Salmonella typhimurium [2]): Non-toxic

IC50 [1]: 38 nM | IC50 [3]: 26 nM | IC50 [4]: 79 nM | fraction unbound [16]: 0.022 | concentration (Rattus norvegicus [19]): 3.36 µM | Cp(f) (Plasma): 0.0739 µM | Kp [20]: 0.66 | bioavailability [5]: 78% | clearance [6]: 4.93 mL/min/kg | Vd [7]: 0.949 L/kg | Cmax [8]: 426 ng/mL | Tmax [9]: 2.7 h | AUC(0-t) at 6 h [10]: 2880 ng·h/mL | inhibition (INH) (Cytochrome P450 1A2): Not Active | inhibition (INH) (Cytochrome P450 2C8): Not Active | inhibition (INH) (Cytochrome P450 2C9): Not Active | inhibition (INH) (Cytochrome P450 2D6): Not Active | inhibition (INH) (Cytochrome P450 3A4): Not Active
Structure (SMILES): Cc1c2cc(-n3ccc(OCc4csc(C(F)(F)F)c4)cc3=O)ccc2nn1C1CC1
Activity (Salmonella typhimurium [2]): Non-toxic | Activity (Rattus norvegicus [11]): 21.5% | Activity (Rattus norvegicus [12]): Active | Activity (Rattus norvegicus [13]): 30.6% | Activity (Rattus norvegicus [14]): 3.9% | Activity (Rattus norvegicus [15]): 7.6% | Activity (Mus musculus [17]): Dose-dependent effect | Activity (Mus musculus [18]): Non-toxic | Activity (Rattus norvegicus [21]): 12.2% | Activity (Rattus norvegicus [22]): 23.2%

IC50 [1]: 170 nM | IC50 [3]: 90 nM
Structure (SMILES): Cc1c2cc(-n3ccc(OCc4ccc(C(F)(F)F)s4)cc3=O)ccc2nn1C

IC50 [1]: 210 nM | IC50 [3]: 130 nM
Structure (SMILES): CCCn1nc2ccc(-n3ccc(OCc4ccc(Cl)cc4)cc3=O)cc2c1C

IC50 [1]: 35 nM | IC50 [3]: 36 nM
Structure (SMILES): Cc1c2cc(-n3ccc(OCc4ccc(Cl)cc4)cc3=O)ccc2nn1C
Activity (Salmonella typhimurium [23]): Non-toxic | fold change (FC) (Salmonella typhimurium [24]): 2

IC50 [1]: 110 nM | IC50 [3]: 76 nM
Structure (SMILES): Cc1c2cc(-n3ccc(OCc4ccc(F)cc4)cc3=O)ccc2nn1C
Activity (Salmonella typhimurium [2]): Non-toxic

From ChEMBL document CHEMBL3792310, “Amine-free melanin-concentrating hormone receptor 1 antagonists: Novel non-basic 1-(2H-indazole-5-yl)pyridin-2(1H)-one derivatives and mitigation of mutagenicity in Ames test” (Bioorg Med Chem, 2016)
